Test results taken from ChEMBL document CHEMBL2157923, “1,3-Azoles from ortho-naphthoquinones: synthesis of aryl substituted imidazoles and oxazoles and their potent activity against Mycobacterium tuberculosis” (Bioorg Med Chem, 2012).
Values after ≈ are worked out from the molar mass of the structure shown. Active and inactive are the calls of the source. The calls are words filed in the database; no cut-off is given here.

Key:
Type in all cases: functional
[1] = system: Mycobacterium tuberculosis; experiment: Antimycobacterial activity against rifampicin-resistant Mycobacterium tuberculosis ATCC 35338 after 7 days by resazurin microtitre assay
Outline: (§1)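 REMA MIC. Strains kept on Ogawa-Kudoh medium 14 days at 37 °C. Suspension vortexed and adjusted to McFarland tube 1 (3.2 × 10^6 cfu/mL), then diluted 1:20 in Middlebrook 7H9 with 10% OADC and glycerol. Compounds tested from 100 ug/mL down to 0.19 ug/mL. Incubated 7 days at 37 °C, resazurin added, 2 more days at 37 °C; colour change read.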

[2] = system: Mycobacterium tuberculosis; experiment: Antimycobacterial activity against isoniazid-resistant Mycobacterium tuberculosis ATCC 35822 after 7 days by resazurin microtitre assay; outline: as §1
[3] = system: Mycobacterium tuberculosis; experiment: Antimycobacterial activity against rifampicin-resistant Mycobacterium tuberculosis; outline: as §1

Row | Compound | MIC ([1]; ATCC 35338, 168 h) [µM] | MIC ([2]; ATCC 35822, 168 h) [µM] | MIC [1] | MIC [2] | MIC [3] [µg/mL]
1 | CO[C@H]1/C=C/O[C@@]2(C)Oc3c(C)c(O)c4c(O)c(c(/C=N/N5CCN(C)CC5)c(O)c4c3C2=O)NC(=O)/C(C)=C\C=C\[C@H](C)[C@H](O)[C@@H](C)[C@@H](O)[C@@H](C)[C@H](OC(C)=O)[C@@H]1C [RIFAMPIN] | > 4.8 | ≤ 0.1 |  |  | 
2 | CC1(C)Cc2c(c3ccccc3c3nc(-c4ccc([N+](=O)[O-])cc4)oc23)O1 |  | > 278 |  |  | 
3 | CC1(C)CCc2c(c3ccccc3c3nc(-c4cccc(F)c4)[nH]c23)O1 | 18 (≈ 6.24 µg/mL) | 18 (≈ 6.24 µg/mL) |  |  | 
4 | C=CCC1=C(O)C(=O)c2ccccc2C1=O | 117 (≈ 25 µg/mL) | 467 (≈ 100 µg/mL) |  |  | 
5 | CC1(C)CCc2c(c3ccccc3c3nc(-c4ccccc4)[nH]c23)O1 | > 304 | 38 (≈ 12.5 µg/mL) |  |  | 
6 | CC1Cc2c(c3ccccc3c3nc(-c4ccc([N+](=O)[O-])cc4)oc23)O1 (stereo not given) | 289 (≈ 100 µg/mL) | > 289 |  |  | 
7 | CC1CC2=C(O1)c1ccccc1C(=O)C2=O (stereo not given) |  |  | inactive | inactive | 
8 | CC1(C)CCc2c(c3ccccc3c3nc(-c4cccnc4)[nH]c23)O1 |  |  | inactive | inactive | 
9 | CC1(C)CCc2c(c3ccccc3c3nc(-c4ccc(F)cc4)[nH]c23)O1 | 18 (≈ 6.24 µg/mL) | 18 (≈ 6.24 µg/mL) |  |  | 
10 | CC1(C)CCc2c(c3ccccc3c3nc(-c4cccc(C#N)c4)[nH]c23)O1 |  |  | inactive | inactive | 
11 | CC1(C)CCc2c(c3ccccc3c3nc(-c4ccc(Cl)cc4)[nH]c23)O1 | 17.2 (≈ 6.24 µg/mL) | 17.2 (≈ 6.24 µg/mL) |  |  | 
12 | CC1(C)CCc2c(c3ccccc3c3nc(-c4cccc(Br)c4)[nH]c23)O1 | 15.3 (≈ 6.23 µg/mL) | 15.3 (≈ 6.23 µg/mL) |  |  | 
13 | CC1(C)CCc2c(c3ccccc3c3nc(-c4ccc([N+](=O)[O-])cc4)[nH]c23)O1 |  | 4.2 (≈ 1.57 µg/mL) | inactive |  | 
14 | CC1(C)CCc2c(c3ccccc3c3nc(-c4ccccc4[N+](=O)[O-])[nH]c23)O1 | 33.5 (≈ 12.5 µg/mL) | 16.7 (≈ 6.24 µg/mL) |  |  | 
15 | CC1(C)Cc2c(c3ccccc3c3nc(-c4ccccc4)[nH]c23)O1 | 318 (≈ 100 µg/mL) | > 318 |  |  | 
16 | Cc1ccccc1-c1nc2c([nH]1)c1c(c3ccccc32)OC(C)(C)CC1 | 4.5 (≈ 1.54 µg/mL) | 4.5 (≈ 1.54 µg/mL) |  |  | 
17 | CC1(C)CCc2c(c3ccccc3c3nc(-c4cccc(C#N)c4)oc23)O1 | 17.6 (≈ 6.24 µg/mL) | 17.6 (≈ 6.24 µg/mL) |  |  | 

Row | Compound | MIC ([1]; ATCC 35338, 168 h) [µM] | MIC ([2]; ATCC 35822, 168 h) [µM] | MIC [1] | MIC [2] | MIC [3] [µg/mL]
18 | CC1(C)CCc2c(c3ccccc3c3nc(-c4ccccc4Br)[nH]c23)O1 | 15.3 (≈ 6.23 µg/mL) | 15.3 (≈ 6.23 µg/mL) |  |  | 
19 | CC1(C)CCc2c(c3ccccc3c3nc(-c4ccc(C#N)cc4)[nH]c23)O1 |  |  | inactive | inactive | 
20 | C=CCC1Cc2c(c3ccccc3c3nc4ccccc4nc23)OC1(C)C (stereo not given) |  |  |  |  | 0.78 (≈ 2.2 µM)
21 | CC1(C)CCc2c(c3ccccc3c3nc(-c4cccc(C(F)(F)F)c4)[nH]c23)O1 | 4 (≈ 1.59 µg/mL) | 4 (≈ 1.59 µg/mL) |  |  | 
22 | CC1(C)CCc2c(c3ccccc3c3nc(-c4cnc5ccccc5c4)[nH]c23)O1 |  |  | inactive | inactive | 
23 | CC1(C)CCc2c(c3ccccc3c3nc(-c4ccccn4)[nH]c23)O1 | 19 (≈ 6.26 µg/mL) | 19 (≈ 6.26 µg/mL) |  |  | 
24 | CC1(C)CCc2c(c3ccccc3c3nc(-c4ccc(C(F)(F)F)cc4)[nH]c23)O1 |  |  | inactive | inactive | 
25 | CC1(C)CCc2c(c3ccccc3c3nc(-c4cccc([N+](=O)[O-])c4)[nH]c23)O1 |  |  | inactive | inactive | 
26 | CC1(C)CCc2c(c3ccccc3c3nc(-c4ccccc4C(F)(F)F)[nH]c23)O1 | 2 (≈ 0.793 µg/mL) | 4 (≈ 1.59 µg/mL) |  |  | 
27 | CC1(C)CCc2c(c3ccccc3c3nc(-c4ccccc4C#N)oc23)O1 | 17.6 (≈ 6.24 µg/mL) | 17.6 (≈ 6.24 µg/mL) |  |  | 
28 | COc1ccccc1-c1nc2c([nH]1)c1c(c3ccccc32)OC(C)(C)CC1 | 17.4 (≈ 6.24 µg/mL) | 17.4 (≈ 6.24 µg/mL) |  |  | 
29 | NNC(=O)c1ccncc1 [ISONIAZID] | ≤ 0.4 | 7.3 (≈ 1 µg/mL) |  |  | 
30 | Cc1ccc(-c2nc3c(o2)c2c(c4ccccc43)OC(C)(C)C2)cc1 |  | > 304 |  |  | 
31 | CC1(C)CCc2c(c3ccccc3c3nc(-c4ccc(C#N)cc4)oc23)O1 | 4.4 (≈ 1.56 µg/mL) | 8.8 (≈ 3.12 µg/mL) |  |  | 
32 | CC1(C)CCc2c(c3ccccc3c3nc(-c4ccc(Br)cc4)[nH]c23)O1 |  |  | inactive | inactive | 
33 | CC1(C)CCc2c(c3ccccc3c3nc(-c4cc5ccccc5cn4)[nH]c23)O1 | ≤ 2 | ≤ 2 |  |  | 
34 | Cc1ccc(-c2nc3c([nH]2)c2c(c4ccccc43)OC(C)(C)C2)cc1 | 304 (≈ 100 µg/mL) | > 304 |  |  | 
